The values that follow come from ChEMBL document CHEMBL1165965, “Synthesis and structure-activity relationships of 1,2,3,4-tetrahydropyrido[2,3-b]pyrazines as potent and selective inhibitors of the anaplastic lymphoma kinase” (Bioorg Med Chem, 2010).

In experiment [1] the target is T1, Serine/threonine-protein kinase DCLK2 (Homo sapiens) (UniProt Q8N568).
T1 sequence (whole entry): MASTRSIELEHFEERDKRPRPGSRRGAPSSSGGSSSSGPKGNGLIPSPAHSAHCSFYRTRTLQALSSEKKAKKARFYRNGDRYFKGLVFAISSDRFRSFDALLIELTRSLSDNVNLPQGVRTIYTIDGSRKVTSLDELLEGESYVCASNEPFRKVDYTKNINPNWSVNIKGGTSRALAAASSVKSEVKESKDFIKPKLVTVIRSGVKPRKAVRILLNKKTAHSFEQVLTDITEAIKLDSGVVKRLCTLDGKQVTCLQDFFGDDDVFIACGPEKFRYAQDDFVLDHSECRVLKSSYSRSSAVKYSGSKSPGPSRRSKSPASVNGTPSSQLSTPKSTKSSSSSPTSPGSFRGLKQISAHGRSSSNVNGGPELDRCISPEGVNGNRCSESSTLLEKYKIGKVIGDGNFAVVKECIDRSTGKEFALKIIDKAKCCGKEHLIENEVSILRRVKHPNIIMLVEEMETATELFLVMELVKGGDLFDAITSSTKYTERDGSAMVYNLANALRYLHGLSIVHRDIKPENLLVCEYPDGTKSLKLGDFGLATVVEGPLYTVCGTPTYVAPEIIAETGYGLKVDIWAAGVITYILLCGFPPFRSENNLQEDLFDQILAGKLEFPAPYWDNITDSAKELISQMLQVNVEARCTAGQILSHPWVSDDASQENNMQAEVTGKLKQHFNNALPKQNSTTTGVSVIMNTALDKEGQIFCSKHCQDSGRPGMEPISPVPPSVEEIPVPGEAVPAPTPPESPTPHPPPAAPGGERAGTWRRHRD
Briefly: Inhibition of DCAMKL2 at 1 uM.

For experiment [2], the system named is Mast/stem cell growth factor receptor Kit (Homo sapiens), P10721 [V559D]. Briefly: Inhibition of KIT V559D mutant at 1 uM. The method, boiled down: (§1)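 Single-concentration screen on the Ambit KINOMEscan platform, run against a panel of 250–400 kinases. Per-kinase inhibition was also summarized as S(90), the fraction of kinases inhibited by more than 90%.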

The target in experiment [3] is T2, Protein kinase C epsilon type (Homo sapiens) (UniProt Q02156).
T2 sequence (whole entry): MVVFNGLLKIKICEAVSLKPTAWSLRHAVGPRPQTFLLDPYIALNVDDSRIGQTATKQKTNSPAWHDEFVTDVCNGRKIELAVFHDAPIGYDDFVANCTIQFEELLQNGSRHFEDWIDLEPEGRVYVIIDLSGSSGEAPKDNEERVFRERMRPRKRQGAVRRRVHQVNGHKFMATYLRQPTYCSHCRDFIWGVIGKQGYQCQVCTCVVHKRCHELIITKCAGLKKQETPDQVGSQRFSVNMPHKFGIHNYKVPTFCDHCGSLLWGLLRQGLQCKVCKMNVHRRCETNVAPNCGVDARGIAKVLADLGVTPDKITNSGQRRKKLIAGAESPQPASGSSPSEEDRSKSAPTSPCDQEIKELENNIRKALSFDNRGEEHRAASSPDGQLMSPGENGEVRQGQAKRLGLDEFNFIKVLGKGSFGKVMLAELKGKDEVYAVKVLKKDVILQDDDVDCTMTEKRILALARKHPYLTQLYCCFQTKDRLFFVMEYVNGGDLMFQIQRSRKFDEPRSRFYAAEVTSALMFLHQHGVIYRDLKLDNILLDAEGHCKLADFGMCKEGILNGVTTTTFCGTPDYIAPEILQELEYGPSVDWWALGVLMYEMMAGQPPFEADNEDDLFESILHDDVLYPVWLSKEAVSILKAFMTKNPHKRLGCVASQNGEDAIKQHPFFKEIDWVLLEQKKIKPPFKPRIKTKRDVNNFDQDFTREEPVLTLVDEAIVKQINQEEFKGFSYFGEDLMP
Briefly: Inhibition of PRKCE at 1 uM.

Experiment [4] has as its target LIM domain kinase 1 (Homo sapiens) (UniProt P53667). Description: Inhibition of LIMK1 at 1 uM. The method, boiled down: as §1
The test system of experiment [5] is Phosphatidylinositol 4,5-bisphosphate 3-kinase catalytic subunit alpha isoform (Homo sapiens), P42336 [C420R]. Description: Inhibition of PIK3CA C420R mutant at 1 uM.
Sequence of Phosphatidylinositol 4,5-bisphosphate 3-kinase catalytic subunit alpha isoform (Homo sapiens), P42336 [C420R] (P42336 whole entry C420R, canonical isoform): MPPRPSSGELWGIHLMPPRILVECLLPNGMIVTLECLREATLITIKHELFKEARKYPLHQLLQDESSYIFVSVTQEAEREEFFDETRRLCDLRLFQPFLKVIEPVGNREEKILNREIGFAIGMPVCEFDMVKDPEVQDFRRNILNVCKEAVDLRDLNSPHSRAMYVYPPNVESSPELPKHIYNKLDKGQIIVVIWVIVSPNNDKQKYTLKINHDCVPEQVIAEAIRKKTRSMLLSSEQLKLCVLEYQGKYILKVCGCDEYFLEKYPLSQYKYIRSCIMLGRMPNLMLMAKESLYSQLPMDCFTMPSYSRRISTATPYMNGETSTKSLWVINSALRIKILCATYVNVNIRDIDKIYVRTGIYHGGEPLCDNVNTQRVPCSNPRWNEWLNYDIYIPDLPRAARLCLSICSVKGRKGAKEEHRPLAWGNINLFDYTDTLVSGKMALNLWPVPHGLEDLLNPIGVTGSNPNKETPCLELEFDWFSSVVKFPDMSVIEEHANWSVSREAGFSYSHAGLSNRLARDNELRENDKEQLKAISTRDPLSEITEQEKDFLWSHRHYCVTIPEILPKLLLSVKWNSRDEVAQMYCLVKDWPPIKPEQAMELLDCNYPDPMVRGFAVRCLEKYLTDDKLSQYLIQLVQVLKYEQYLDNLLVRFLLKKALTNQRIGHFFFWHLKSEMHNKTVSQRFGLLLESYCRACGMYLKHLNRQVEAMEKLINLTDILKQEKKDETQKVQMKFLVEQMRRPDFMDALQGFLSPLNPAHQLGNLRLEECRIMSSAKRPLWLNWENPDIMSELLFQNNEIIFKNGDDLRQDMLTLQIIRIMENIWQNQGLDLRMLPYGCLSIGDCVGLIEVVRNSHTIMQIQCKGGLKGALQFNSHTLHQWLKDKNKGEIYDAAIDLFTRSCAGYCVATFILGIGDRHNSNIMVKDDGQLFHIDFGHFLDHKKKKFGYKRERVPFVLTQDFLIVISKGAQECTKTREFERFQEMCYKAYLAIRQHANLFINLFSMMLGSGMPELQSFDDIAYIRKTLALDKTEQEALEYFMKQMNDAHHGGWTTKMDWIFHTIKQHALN
Experiment [6] concerns Fibroblast growth factor receptor 3 (Homo sapiens), P22607 [G697C]. Briefly: Inhibition of FGFR3 G697C mutant at 1 uM. The method, boiled down:
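Single-concentration screen using Ambit Bioscience KINOMEscan technology across a panel of 250–400 kinases. Per-kinase inhibition from this screen was summarized as S(90), the fraction of kinases inhibited by more than 90%.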

The target in experiment [7] is Serine/threonine-protein kinase N1 (Homo sapiens) (UniProt Q16512). Description: Inhibition of PKN1 at 1 uM.
Sequence of Serine/threonine-protein kinase N1 (Homo sapiens) (Q16512 2-942 limits assumed): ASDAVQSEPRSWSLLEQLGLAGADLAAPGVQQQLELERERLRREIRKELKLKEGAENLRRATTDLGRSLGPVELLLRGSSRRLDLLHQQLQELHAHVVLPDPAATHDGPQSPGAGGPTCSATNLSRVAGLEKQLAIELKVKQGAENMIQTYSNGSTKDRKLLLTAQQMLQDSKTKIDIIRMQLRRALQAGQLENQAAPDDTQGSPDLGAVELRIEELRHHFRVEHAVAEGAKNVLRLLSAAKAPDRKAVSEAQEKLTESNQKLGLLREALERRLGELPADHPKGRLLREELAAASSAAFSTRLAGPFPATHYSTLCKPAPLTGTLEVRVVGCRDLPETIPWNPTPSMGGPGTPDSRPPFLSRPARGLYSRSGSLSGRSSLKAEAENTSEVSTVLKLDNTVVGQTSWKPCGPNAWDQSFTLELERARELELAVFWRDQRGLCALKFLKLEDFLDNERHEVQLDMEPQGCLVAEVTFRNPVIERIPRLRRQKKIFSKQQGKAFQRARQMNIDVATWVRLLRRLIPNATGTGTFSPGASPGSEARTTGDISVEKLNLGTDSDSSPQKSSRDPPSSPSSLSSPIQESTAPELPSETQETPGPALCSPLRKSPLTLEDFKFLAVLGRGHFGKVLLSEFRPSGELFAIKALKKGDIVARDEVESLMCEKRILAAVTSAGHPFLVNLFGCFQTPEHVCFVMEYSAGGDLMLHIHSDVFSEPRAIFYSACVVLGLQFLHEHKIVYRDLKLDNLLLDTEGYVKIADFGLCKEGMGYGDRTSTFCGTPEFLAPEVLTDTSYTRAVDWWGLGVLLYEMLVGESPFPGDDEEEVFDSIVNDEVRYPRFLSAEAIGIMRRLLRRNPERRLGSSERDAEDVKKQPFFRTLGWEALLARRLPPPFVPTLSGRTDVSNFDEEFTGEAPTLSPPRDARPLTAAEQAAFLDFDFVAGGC
Experiment [8] deals with Myosin-IIIa (Homo sapiens) (UniProt Q8NEV4). Description: Inhibition of MYO3A at 1 uM.
For experiment [9], the target named is Cyclin-dependent kinase 15 (Homo sapiens) (UniProt Q96Q40). Briefly: Inhibition of PFTAIRE2 at 1 uM.
Sequence of Cyclin-dependent kinase 15 (Homo sapiens) (Q96Q40 whole entry): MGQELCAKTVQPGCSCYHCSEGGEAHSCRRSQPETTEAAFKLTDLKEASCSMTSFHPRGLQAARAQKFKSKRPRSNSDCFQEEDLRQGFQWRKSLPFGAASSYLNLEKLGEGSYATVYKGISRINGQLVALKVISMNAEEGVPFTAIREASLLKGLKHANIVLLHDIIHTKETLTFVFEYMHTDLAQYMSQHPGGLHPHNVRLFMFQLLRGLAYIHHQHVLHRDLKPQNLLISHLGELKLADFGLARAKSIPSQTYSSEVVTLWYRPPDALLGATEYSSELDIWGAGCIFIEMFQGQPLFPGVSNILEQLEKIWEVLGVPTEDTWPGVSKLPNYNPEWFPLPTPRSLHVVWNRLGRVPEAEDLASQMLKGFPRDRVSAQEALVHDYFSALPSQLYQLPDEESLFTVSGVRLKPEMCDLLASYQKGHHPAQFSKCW
Experiment [10] deals with Serine/threonine-protein kinase 10 (Homo sapiens) (UniProt O94804). Briefly: Inhibition of LOK at 1 uM. The method, boiled down:
as §1

Experiment [11] addresses T3, Serine/threonine-protein kinase Nek5 (Homo sapiens) (UniProt Q6P3R8).
T3 sequence (whole entry): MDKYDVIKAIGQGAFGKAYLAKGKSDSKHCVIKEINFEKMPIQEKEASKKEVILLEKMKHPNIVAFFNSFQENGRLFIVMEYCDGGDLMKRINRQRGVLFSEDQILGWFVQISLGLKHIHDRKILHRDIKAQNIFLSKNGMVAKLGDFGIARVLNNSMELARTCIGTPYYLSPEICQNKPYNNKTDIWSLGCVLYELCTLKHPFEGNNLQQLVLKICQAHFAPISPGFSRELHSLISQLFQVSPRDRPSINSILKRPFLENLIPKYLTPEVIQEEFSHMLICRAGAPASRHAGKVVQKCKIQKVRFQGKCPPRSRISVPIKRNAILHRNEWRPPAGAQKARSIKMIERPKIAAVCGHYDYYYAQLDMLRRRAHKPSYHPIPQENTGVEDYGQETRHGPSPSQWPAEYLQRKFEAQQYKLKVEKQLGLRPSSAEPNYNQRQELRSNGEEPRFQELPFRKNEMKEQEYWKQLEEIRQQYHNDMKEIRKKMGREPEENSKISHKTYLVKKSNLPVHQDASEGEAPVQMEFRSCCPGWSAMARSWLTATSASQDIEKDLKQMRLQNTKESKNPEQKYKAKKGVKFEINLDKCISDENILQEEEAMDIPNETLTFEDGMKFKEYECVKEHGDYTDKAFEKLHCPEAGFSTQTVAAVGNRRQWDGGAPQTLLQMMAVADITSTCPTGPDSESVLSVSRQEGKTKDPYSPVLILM
Briefly: Inhibition of NEK5 at 1 uM.

Experiment [12] deals with Phosphatidylinositol 4,5-bisphosphate 3-kinase catalytic subunit alpha isoform (Homo sapiens), P42336 [H1047L]. Description: Inhibition of PIK3CA H1047L mutant at 1 uM.
Sequence of Phosphatidylinositol 4,5-bisphosphate 3-kinase catalytic subunit alpha isoform (Homo sapiens), P42336 [H1047L] (P42336 whole entry H1047L, canonical isoform): as the sequence (P42336 whole entry C420R, canonical isoform) above, with R420C, H1047L counted along it

Sequence of Serine/threonine-protein kinase 10 (Homo sapiens) (O94804 whole entry, looked up): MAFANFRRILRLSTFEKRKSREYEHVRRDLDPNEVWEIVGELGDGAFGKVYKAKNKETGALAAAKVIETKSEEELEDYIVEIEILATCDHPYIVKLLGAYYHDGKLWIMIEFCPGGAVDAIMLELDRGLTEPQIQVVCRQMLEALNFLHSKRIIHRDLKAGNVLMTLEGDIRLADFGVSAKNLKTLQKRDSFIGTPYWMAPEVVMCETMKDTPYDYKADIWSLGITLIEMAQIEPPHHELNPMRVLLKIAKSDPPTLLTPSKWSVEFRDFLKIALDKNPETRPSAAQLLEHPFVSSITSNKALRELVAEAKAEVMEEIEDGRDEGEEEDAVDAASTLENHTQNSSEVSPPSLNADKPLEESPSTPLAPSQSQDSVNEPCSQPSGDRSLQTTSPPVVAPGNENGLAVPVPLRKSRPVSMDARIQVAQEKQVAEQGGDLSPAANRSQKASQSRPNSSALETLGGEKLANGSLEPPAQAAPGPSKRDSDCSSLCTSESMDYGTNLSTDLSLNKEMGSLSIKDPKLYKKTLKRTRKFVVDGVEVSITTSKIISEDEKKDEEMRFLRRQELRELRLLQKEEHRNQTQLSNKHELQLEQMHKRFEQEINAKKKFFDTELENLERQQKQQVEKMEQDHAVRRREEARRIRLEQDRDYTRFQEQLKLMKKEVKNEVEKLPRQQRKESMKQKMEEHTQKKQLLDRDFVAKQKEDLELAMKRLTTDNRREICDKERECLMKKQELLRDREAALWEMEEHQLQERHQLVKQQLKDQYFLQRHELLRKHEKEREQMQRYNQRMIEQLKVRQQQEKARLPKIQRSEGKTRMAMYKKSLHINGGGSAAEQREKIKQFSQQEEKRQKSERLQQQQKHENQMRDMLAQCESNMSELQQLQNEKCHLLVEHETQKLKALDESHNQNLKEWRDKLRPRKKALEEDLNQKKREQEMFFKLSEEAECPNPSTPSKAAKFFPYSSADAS
Sequence of Fibroblast growth factor receptor 3 (Homo sapiens), P22607 [G697C] (P22607 whole entry G697C): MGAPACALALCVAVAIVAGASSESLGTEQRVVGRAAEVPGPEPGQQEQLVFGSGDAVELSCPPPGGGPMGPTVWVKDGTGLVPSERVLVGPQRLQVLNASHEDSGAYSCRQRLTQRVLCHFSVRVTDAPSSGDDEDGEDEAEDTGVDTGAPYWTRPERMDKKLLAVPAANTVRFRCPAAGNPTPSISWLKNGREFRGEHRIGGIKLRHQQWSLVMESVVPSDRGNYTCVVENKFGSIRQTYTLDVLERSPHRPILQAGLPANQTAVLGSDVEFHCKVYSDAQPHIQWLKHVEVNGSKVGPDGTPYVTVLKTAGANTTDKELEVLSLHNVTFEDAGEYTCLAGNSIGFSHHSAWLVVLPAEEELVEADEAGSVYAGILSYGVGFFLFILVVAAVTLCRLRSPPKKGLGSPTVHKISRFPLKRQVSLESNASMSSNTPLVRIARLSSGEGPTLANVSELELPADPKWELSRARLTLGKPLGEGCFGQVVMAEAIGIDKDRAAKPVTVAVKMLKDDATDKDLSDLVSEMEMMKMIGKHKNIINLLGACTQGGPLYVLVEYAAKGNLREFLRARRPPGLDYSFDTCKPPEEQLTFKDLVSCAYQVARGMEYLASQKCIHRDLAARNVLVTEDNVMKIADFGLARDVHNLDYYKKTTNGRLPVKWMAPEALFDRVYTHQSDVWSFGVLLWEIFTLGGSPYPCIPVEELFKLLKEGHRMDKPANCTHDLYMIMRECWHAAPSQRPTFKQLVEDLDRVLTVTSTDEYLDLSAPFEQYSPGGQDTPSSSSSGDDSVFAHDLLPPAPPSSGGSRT
Sequence of LIM domain kinase 1 (Homo sapiens) (P53667 whole entry, looked up, the tested form may be a part, canonical isoform): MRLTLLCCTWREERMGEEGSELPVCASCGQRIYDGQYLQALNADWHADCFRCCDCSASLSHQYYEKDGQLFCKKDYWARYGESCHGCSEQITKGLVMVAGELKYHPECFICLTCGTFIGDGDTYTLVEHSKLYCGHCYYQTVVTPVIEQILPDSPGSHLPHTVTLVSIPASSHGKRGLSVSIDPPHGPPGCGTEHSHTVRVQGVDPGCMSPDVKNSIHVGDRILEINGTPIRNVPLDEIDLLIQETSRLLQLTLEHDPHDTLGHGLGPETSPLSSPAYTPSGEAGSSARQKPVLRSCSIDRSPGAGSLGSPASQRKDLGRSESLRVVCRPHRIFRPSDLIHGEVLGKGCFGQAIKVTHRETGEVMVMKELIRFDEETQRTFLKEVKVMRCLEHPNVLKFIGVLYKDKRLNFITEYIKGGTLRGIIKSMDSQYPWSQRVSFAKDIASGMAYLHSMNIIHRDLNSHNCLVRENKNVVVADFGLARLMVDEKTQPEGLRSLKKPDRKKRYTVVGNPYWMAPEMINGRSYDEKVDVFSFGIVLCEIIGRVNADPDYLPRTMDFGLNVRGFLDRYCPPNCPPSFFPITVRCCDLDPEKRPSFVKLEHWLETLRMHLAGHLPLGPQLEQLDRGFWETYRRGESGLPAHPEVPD

On to `FC(F)(F)c1ccc(Cl)cc1CN1CCNc2ncc(-c3ccnc(N4CCNCC4)c3)cc21`, for which the inhibition in [1] is 96%; in experiment [2], 97%; in experiment [3], below 50%; in experiment [4] it was below 50%; in experiment [5], below 50%; in experiment [6], below 50%. Also, the inhibition in experiment [7] is 82%; in experiment [8], below 50%; in experiment [9], below 50%; in [10] it was 66%; in experiment [11], below 50%; in experiment [12] it was below 50%.

As for `CN1CCN(c2ccc(-c3cnc4c(c3)N(Cc3cc(F)ccc3F)CCN4)cn2)CC1`, the inhibition in experiment [1], in experiment [2], in [3], in [4], in [5] and in experiment [6] was below 50% throughout. Further, the inhibition in [7], in experiment [8], in [9], in experiment [10], in experiment [11] and in experiment [12] was below 50% each time.

With `CN1CCN(c2ccc(-c3cnc4c(c3)N(Cc3cc(Cl)ccc3Cl)CCN4)cn2)CC1`, the inhibition was below 50% in experiment [1]; 82% in [2]; below 50% in experiment [3]; below 50% in [4]; below 50% in [5]; below 50% in experiment [6]. Further, the inhibition in [7], in experiment [8], in [9], in experiment [10], in [11] and in experiment [12] was below 50% throughout.

For the compound `O=C(O)c1ccc(-c2cnc3c(c2)N(Cc2cc(Cl)ccc2C(F)(F)F)CCN3)cc1`, the inhibition in experiment [2], in experiment [4], in experiment [6] and in experiment [10] was below 50% throughout.

On to `CN1CCN(c2ccc(-c3cnc4c(c3)N(Cc3cc(Cl)ccc3C(F)(F)F)CCN4)cn2)CC1`, for which the inhibition in experiment [1], in [2], in experiment [3], in experiment [4], in experiment [5] and in experiment [6] was below 50% throughout. In addition, the inhibition in experiment [7], in [8], in experiment [9], in experiment [10], in experiment [11] and in [12] was below 50% in each case.

With `COC1CCN(C(=O)c2ccc(-c3cnc4c(c3)N(Cc3cc(Cl)ccc3C(F)(F)F)CCN4)cc2)CC1`, the inhibition in experiment [2], in experiment [4], in experiment [6] and in experiment [10] was below 50% each time.

With `O=C(c1ccc(-c2cnc3c(c2)N(Cc2cc(Cl)ccc2C(F)(F)F)CCN3)cc1)N1CCC(N2CCCC2)CC1`, the inhibition was 91.9% in experiment [2], below 50% in experiment [4], below 50% in experiment [6] and below 50% in experiment [10].

`CN1CCN(c2ccc(-c3cnc4c(c3)N(Cc3c(F)ccc(F)c3Cl)CCN4)cn2)CC1`: the inhibition in experiment [1] is below 50%; in experiment [2] it was 69%; in experiment [3] it was below 50%; in experiment [4] it was below 50%; in experiment [5] it was below 50%; in experiment [6], below 50%. In addition, the inhibition in experiment [7], in experiment [8], in experiment [9], in [10], in experiment [11] and in [12] was below 50% each time.

For `O=C(c1ccc(-c2cnc3c(c2)N(Cc2cc(Cl)ccc2C(F)(F)F)CCN3)cc1)N1CCCCC1`, the inhibition in experiment [2], in experiment [4], in experiment [6] and in experiment [10] was below 50% each time.

Take `CC(=O)N1CCN(c2cc(-c3cnc4c(c3)N(Cc3cc(Cl)ccc3C(F)(F)F)CCN4)ccn2)CC1`: the inhibition in experiment [1], in experiment [2], in experiment [3], in experiment [4], in experiment [5] and in [6] was below 50% each time. In addition, the inhibition in experiment [7], in [8], in [9], in experiment [10], in experiment [11] and in experiment [12] was below 50% throughout.
